ChEMBL document CHEMBL1154716, “Synthesis of some new S-triazine based chalcones and their derivatives as potent antimicrobial agents” (2010)
Converted amounts (≈) assume the structure as drawn. The source made the active and inactive calls. The rule behind the calls is not given here.

Key:
Bacillus cereus [1] = assay: Antimicrobial activity against Bacillus cereus at 10 ug/disk after 24 hrs by disk diffusion assay; assay type: functional
In short: (§1)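 Disc diffusion on 4 mm filter discs. Bacteria are grown overnight in LB at 28 C, then adjusted in saline to 1.0 × 10^5 cfu/ml. The suspension is mixed into top agar over peptone agar plates. Plates are incubated 24 h at 28 C, and growth-inhibition zone diameter is measured. Streptomycin and ampicillin controls are applied from a 1 mg/ml stock. Tests are done in duplicate.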

Micrococcus flavus [2] = assay: Antimicrobial activity against Micrococcus flavus at 10 ug/disk after 24 hrs by disk diffusion assay; assay type: functional; in short: as §1
Staphylococcus aureus [3] = assay: Antimicrobial activity against Staphylococcus aureus at 10 ug/disk after 24 hrs by disk diffusion assay; assay type: functional; in short: as §1
Escherichia coli [4] = assay: Antimicrobial activity against Escherichia coli at 10 ug/disk after 24 hrs by disk diffusion assay; assay type: functional; in short: as §1
Pseudomonas aeruginosa [5] = assay: Antimicrobial activity against Pseudomonas aeruginosa at 10 ug/disk after 24 hrs by disk diffusion assay; assay type: functional; in short: as §1
Enterobacter cloacae [6] = assay: Antimicrobial activity against Enterobacter cloacae at 10 ug/disk after 24 hrs by disk diffusion assay; assay type: functional; in short: as §1
Salmonella typhimurium [7] = assay: Antimicrobial activity against Salmonella Typhimurium at 10 ug/disk after 24 hrs by disk diffusion assay; assay type: functional, organism-based; settings: Salmonella enterica subsp. enterica serovar Typhimurium; in short: as §1
Listeria monocytogenes [8] = assay: Antimicrobial activity against Listeria monocytogenes at 10 ug/disk after 24 hrs by disk diffusion assay; assay type: functional; in short: as §1
Bacillus cereus [9] = assay: Antimicrobial activity against Bacillus cereus at 1 umol/disk after 24 hrs by disk diffusion assay; assay type: functional; in short: as §1
Micrococcus flavus [10] = assay: Antimicrobial activity against Micrococcus flavus at 1 umol/disk after 24 hrs by disk diffusion assay; assay type: functional; in short: as §1
Staphylococcus aureus [11] = assay: Antimicrobial activity against Staphylococcus aureus at 1 umol/disk after 24 hrs by disk diffusion assay; assay type: functional; design: unit not given here; in short: as §1
Escherichia coli [12] = assay: Antimicrobial activity against Escherichia coli at 1 umol/disk after 24 hrs by disk diffusion assay; assay type: functional; in short: as §1
Pseudomonas aeruginosa [13] = assay: Antimicrobial activity against Pseudomonas aeruginosa at 1 umol/disk after 24 hrs by disk diffusion assay; assay type: functional; in short: as §1
Enterobacter cloacae [14] = assay: Antimicrobial activity against Enterobacter cloacae at 1 umol/disk after 24 hrs by disk diffusion assay; assay type: functional; in short: as §1
Salmonella typhimurium [15] = assay: Antimicrobial activity against Salmonella Typhimurium at 1 umol/disk after 24 hrs by disk diffusion assay; assay type: functional, organism-based; settings: Salmonella enterica subsp. enterica serovar Typhimurium; in short: as §1
Listeria monocytogenes [16] = assay: Antimicrobial activity against Listeria monocytogenes at 1 umol/disk after 24 hrs by disk diffusion assay; assay type: functional; in short: as §1
Bacillus cereus [17] = assay: Antimicrobial activity against Bacillus cereus at 1 umol/spot after 18 hrs by TLC-bioautographic method; assay type: functional
In short: (§2)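 TLC bioautography. Samples are spotted on silica gel TLC plates, then sprayed with bacteria (1.0 × 10^5 cfu/ml) in tryptic soy broth. Plates are incubated 18 h at 37 C and sprayed with 3% aqueous p-iodonitrotetrazolium violet. After a further 3 h, growth is stopped with 70% EtOH. White zones on a pink background are scored as inhibition-zone diameter with standard errors.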

Micrococcus flavus [18] = assay: Antimicrobial activity against Micrococcus flavus at 1 umol/spot after 18 hrs by TLC-bioautographic method; assay type: functional; in short: as §2
Staphylococcus aureus [19] = assay: Antimicrobial activity against Staphylococcus aureus at 1 umol/spot after 18 hrs by TLC-bioautographic method; assay type: functional; in short: as §2
Escherichia coli [20] = assay: Antimicrobial activity against Escherichia coli at 1 umol/spot after 18 hrs by TLC-bioautographic method; assay type: functional; in short: as §2
Pseudomonas aeruginosa [21] = assay: Antimicrobial activity against Pseudomonas aeruginosa at 1 umol/spot after 18 hrs by TLC-bioautographic method; assay type: functional; in short: as §2
Enterobacter cloacae [22] = assay: Antimicrobial activity against Enterobacter cloacae at 1 umol/spot after 18 hrs by TLC-bioautographic method; assay type: functional; in short: as §2
Salmonella typhimurium [23] = assay: Antimicrobial activity against Salmonella Typhimurium at 1 umol/spot after 18 hrs by TLC-bioautographic method; assay type: functional, Salmonella enterica subsp. enterica serovar Typhimurium; in short: as §2
Listeria monocytogenes [24] = assay: Antimicrobial activity against Listeria monocytogenes at 1 umol/spot after 18 hrs by TLC-bioautographic method; assay type: functional; in short: as §2
Bacillus cereus [25] = assay: Antimicrobial activity against Bacillus cereus after 24 hrs by microdilution technique; assay type: functional
In short: (§3)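 Broth microdilution in LB medium. Inoculum is 1.0 × 10^4 cfu per well, from a saline-adjusted suspension of 1.0 × 10^5 cfu/ml. Compounds are dissolved in DMSO. Incubated 24 h at 28 C. MIC is the lowest concentration with no visible growth under a binocular microscope. MBC is read by subculture into fresh broth for 72 h, with no growth taken as 99.5% kill. OD is read at 655 nm.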

Micrococcus flavus [26] = assay: Antimicrobial activity against Micrococcus flavus after 24 hrs by microdilution technique; assay type: functional; in short: as §3
Staphylococcus aureus [27] = assay: Antimicrobial activity against Staphylococcus aureus after 24 hrs by microdilution technique; assay type: functional; in short: as §3
Escherichia coli [28] = assay: Antimicrobial activity against Escherichia coli after 24 hrs by microdilution technique; assay type: functional; in short: as §3
Pseudomonas aeruginosa [29] = assay: Antimicrobial activity against Pseudomonas aeruginosa after 24 hrs by microdilution technique; assay type: functional; in short: as §3
Enterobacter cloacae [30] = assay: Antimicrobial activity against Enterobacter cloacae after 24 hrs by microdilution technique; assay type: functional; in short: as §3
Salmonella typhimurium [31] = assay: Antimicrobial activity against Salmonella Typhimurium after 24 hrs by microdilution technique; assay type: functional, Salmonella enterica subsp. enterica serovar Typhimurium; settings: Salmonella enterica; in short: as §3
Listeria monocytogenes [32] = assay: Antimicrobial activity against Listeria monocytogenes after 24 hrs by microdilution technique; assay type: functional; in short: as §3

Structure (SMILES) | inhibition zone (IZ) (Bacillus cereus [1]) | inhibition zone (IZ) (Micrococcus flavus [2]) | inhibition zone (IZ) (Escherichia coli [4]) | inhibition zone (IZ) (Pseudomonas aeruginosa [5]) | inhibition zone (IZ) (Enterobacter cloacae [6]) | inhibition zone (IZ) (Salmonella typhimurium [7]) | inhibition zone (IZ) (Listeria monocytogenes [8]) | inhibition zone (IZ) (Bacillus cereus [9]) | inhibition zone (IZ) (Micrococcus flavus [10]) | inhibition zone (IZ) (Staphylococcus aureus [11]) | inhibition zone (IZ) (Escherichia coli [12]) | inhibition zone (IZ) (Pseudomonas aeruginosa [13]) | inhibition zone (IZ) (Enterobacter cloacae [14]) | inhibition zone (IZ) (Salmonella typhimurium [15]) | inhibition zone (IZ) (Listeria monocytogenes [16]) | inhibition zone (IZ) (Bacillus cereus [17]) | inhibition zone (IZ) (Micrococcus flavus [18]) | inhibition zone (IZ) (Staphylococcus aureus [19]) | inhibition zone (IZ) (Escherichia coli [20]) | inhibition zone (IZ) (Pseudomonas aeruginosa [21]) | further results
N#Cc1c(-c2ccco2)cc(-c2ccc(Nc3nc(Nc4ccccc4)nc(Nc4ccccc4)n3)cc2)nc1N | inactive | inactive | inactive | inactive | inactive | inactive | inactive | inactive | inactive | 0.03 | inactive | inactive | inactive | inactive | inactive | inactive | inactive | inactive | inactive | inactive | zone of inhibition at 10 µg/disc (Staphylococcus aureus [3]; read-out: IZ): 6 mm; inhibition zone (IZ) (Enterobacter cloacae [22]): 0.09 millimeter; inhibition zone (IZ) (Salmonella typhimurium [23]): 0.07 millimeter; inhibition zone (IZ) (Listeria monocytogenes [24]): 0.08 millimeter; MBC (Bacillus cereus [25]): 186 µM (≈ 100 µg/mL); MIC (Bacillus cereus [25]): 93 µM (≈ 50 µg/mL); MBC (Micrococcus flavus [26]): 186 µM (≈ 100 µg/mL); MIC (Micrococcus flavus [26]): 93 µM (≈ 50 µg/mL); MBC (Staphylococcus aureus [27]): 372 µM (≈ 200 µg/mL); MIC (Staphylococcus aureus [27]): 186 µM (≈ 100 µg/mL); MBC (Escherichia coli [28]): 186 µM (≈ 100 µg/mL); MIC (Escherichia coli [28]): 93 µM (≈ 50 µg/mL); MBC (Pseudomonas aeruginosa [29]): 744 µM (≈ 400 µg/mL); MIC (Pseudomonas aeruginosa [29]): 372 µM (≈ 200 µg/mL); MBC (Enterobacter cloacae [30]): 372 µM (≈ 200 µg/mL); MIC (Enterobacter cloacae [30]): 186 µM (≈ 100 µg/mL); MBC (Salmonella typhimurium [31]): 372 µM (≈ 200 µg/mL); MIC (Salmonella typhimurium [31]): 186 µM (≈ 100 µg/mL); MBC (Listeria monocytogenes [32]): 744 µM (≈ 400 µg/mL); MIC (Listeria monocytogenes [32]): 372 µM (≈ 200 µg/mL)
CC(=O)N1N=C(c2ccc(Nc3nc(Nc4ccccc4)nc(Nc4ccccc4)n3)cc2)CC1c1cccs1 (stereo not given) | inactive | inactive | inactive | inactive | inactive | inactive | inactive | inactive | inactive | inactive | inactive | inactive | inactive | inactive | inactive | 0.08 millimeter | inactive | inactive | inactive | inactive | inhibition zone (IZ) (Staphylococcus aureus [3]): inactive; inhibition zone (IZ) (Enterobacter cloacae [22]): 0.1 millimeter; inhibition zone (IZ) (Salmonella typhimurium [23]; Salmonella enterica subsp. enterica serovar Typhimurium): inactive; inhibition zone (IZ) (Listeria monocytogenes [24]): 0.08 millimeter; MBC (Bacillus cereus [25]): 376 µM (≈ 206 µg/mL); MIC (Bacillus cereus [25]): 188 µM (≈ 103 µg/mL); MBC (Micrococcus flavus [26]): 376 µM (≈ 206 µg/mL); MIC (Micrococcus flavus [26]): 188 µM (≈ 103 µg/mL); MBC (Staphylococcus aureus [27]): 732 µM (≈ 400 µg/mL); MIC (Staphylococcus aureus [27]): 376 µM (≈ 206 µg/mL); MBC (Escherichia coli [28]): 376 µM (≈ 206 µg/mL); MIC (Escherichia coli [28]): 188 µM (≈ 103 µg/mL); MBC (Pseudomonas aeruginosa [29]): 732 µM (≈ 400 µg/mL); MIC (Pseudomonas aeruginosa [29]): 376 µM (≈ 206 µg/mL); MBC (Enterobacter cloacae [30]): 732 µM (≈ 400 µg/mL); MIC (Enterobacter cloacae [30]): 732 µM (≈ 400 µg/mL); MBC (Salmonella typhimurium [31]): 732 µM (≈ 400 µg/mL); MIC (Salmonella typhimurium [31]): 376 µM (≈ 206 µg/mL); MBC (Listeria monocytogenes [32]): 732 µM (≈ 400 µg/mL); MIC (Listeria monocytogenes [32]): 732 µM (≈ 400 µg/mL)
